Experimental findings from article PMC8905529 (RSC Chemical Biology, 2022) are described below.

Series [1] relates to chymotrypsin. Description: Enzymatic. In kind it is in vitro ADME. Particulars: chymotrypsin in PBS, pH 7.4. In a few lines:
(§1)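 Test peptide at 0.33 mM final in PBS (pH 7.4) with trypsin or chymotrypsin at 0.05 μg mL−1 final. Incubated at 37 °C with shaking (200 rpm) for 24 h. Fragments were identified by MALDI-TOF MS and ESI-TOF LC-MS.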

Series [2] has as its system trypsin. Put plainly: Enzymatic. It counts as in vitro ADME. Particulars: trypsin in PBS, pH 7.4. In a few lines: as §1
For series [3], the target named is T1, ComD1 receptor (Streptococcus pneumoniae serotype 2, UniProt A0A0H2ZM50).
T1 sequence (A0A0H2ZM50 1-441): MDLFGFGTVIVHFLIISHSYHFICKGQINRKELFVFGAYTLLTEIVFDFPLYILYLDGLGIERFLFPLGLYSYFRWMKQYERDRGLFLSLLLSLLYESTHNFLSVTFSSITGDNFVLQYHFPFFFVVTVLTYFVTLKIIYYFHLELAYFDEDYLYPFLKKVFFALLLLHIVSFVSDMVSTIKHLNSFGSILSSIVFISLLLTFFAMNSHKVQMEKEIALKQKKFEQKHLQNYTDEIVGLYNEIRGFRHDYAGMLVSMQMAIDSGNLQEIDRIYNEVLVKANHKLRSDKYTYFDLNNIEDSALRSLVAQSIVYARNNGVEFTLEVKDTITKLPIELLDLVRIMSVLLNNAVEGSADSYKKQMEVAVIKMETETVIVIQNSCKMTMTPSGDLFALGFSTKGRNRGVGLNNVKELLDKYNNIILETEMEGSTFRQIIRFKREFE
Put plainly: β-galactosidase competitive inhibition reporter assay, D39pcomX::lacZ. In kind it is cell-based. In a few lines:
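Early-exponential D39pcomX::lacZ in THY (OD600 0.30–0.35) was incubated 30 min at 37 °C. Cells were then Triton X-100-lysed and given ONPG (0.4 mg mL−1) for 3 h at 37 °C, quenched with sodium carbonate, and read at OD420/550 for Miller units.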

In series [4] the target is T1, ComD1 receptor. Description: β-galactosidase activation reporter assay, D39pcomX::lacZ. It counts as cell-based. In a few lines:
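D39pcomX::lacZ was grown on THY agar (5% horse serum, 4 μg mL−1 chloramphenicol), then in THY overnight, diluted 1:50 and grown to OD600 0.30–0.35. […] After 30 min at 37 °C, cells were lysed with Triton X-100 and given ONPG (0.4 mg mL−1, pH 7.0) for 3 h. Reads: OD420/550, Miller units; EC50 by nonlinear regression.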
(In general: Reporter assays use an easily measured gene product as a stand-in for the process of interest.)

The structures appear in SMILES notation. Where a SMILES comes first, the peptide text is derived from it. [ ]: non-standard residue; d: D form. Cha = N[C@@H](CC1CCCCC1)C(=O)O; hLeu = CC(C)CC[C@H](N)C(=O)O

With `CC[C@H](C)[C@H](NC(=O)[C@H](Cc1ccccc1)NC(=O)[C@H](CC(=O)O)NC(=O)[C@H](CCCNC(=N)N)NC(=O)[C@H](Cc1ccccc1)NC(=O)[C@H](Cc1ccccc1)NC(=O)[C@H](CCCCN)NC(=O)[C@H](CO)NC(=O)[C@H](CC(C)C)NC(=O)[C@H](CCCNC(=N)N)NC(=O)[C@H](CCSC)NC(=O)[C@@H](N)CCC(=O)O)C(=O)N[C@@H](CC(C)C)C(=O)N[C@@H](CCC(N)=O)C(=O)N[C@@H](CCCNC(=N)N)C(=O)N[C@@H](CCCCN)C(=O)N[C@@H](CCCCN)C(=O)O` [CSP1, reference compound], the half-life (usually the time needed for the level to fall by half in the phase considered) at 0.33 mM is 1 h in series [1] and 0.5 h in series [2].
Consider `CSCC[C@H](NC(=O)[C@H](C)N)C(=O)N[C@@H](CCCNC(=N)N)C(=O)N[C@@H](CC(C)C)C(=O)N[C@@H](CO)C(=O)N[C@@H](CCCCN)C(=O)N[C@@H](CC1CCCCC1)C(=O)N[C@@H](Cc1ccccc1)C(=O)N[C@@H](CCCNC(=N)N)C(=O)N[C@@H](CC(=O)O)C(=O)N[C@@H](Cc1ccccc1)C(=O)N[C@@H](CC1CCCCC1)C(=O)N[C@@H](CC(C)C)C(=O)N[C@@H](CCC(N)=O)C(=O)N[C@@H](CCCNC(=N)N)C(=O)N[C@@H](CCCCN)C(=O)N[C@@H](CCCCN)C(=O)O` [CSP1-E1A/F7Cha/I12Cha] (H-AMRLSK[Cha]FRDF[Cha]LQRKK-OH), for which the IC50 (in general, the point on the concentration scale where inhibition reaches its midpoint) in series [3] is 72 nM. This counts as double-digit nanomolar.
`CC[C@H](C)[C@H](NC(=O)[C@H](Cc1ccccc1)NC(=O)[C@H](CC(=O)O)NC(=O)[C@H](CCCNC(=N)N)NC(=O)[C@H](Cc1ccccc1)NC(=O)[C@H](CC1CCCCC1)NC(=O)[C@H](CCCCN)NC(=O)[C@H](CO)NC(=O)[C@H](CC(C)C)NC(=O)[C@H](CCCNC(=N)N)NC(=O)[C@H](CCSC)NC(=O)[C@H](C)N)C(=O)N[C@@H](CC(C)C)C(=O)N[C@@H](CCC(N)=O)C(=O)N[C@@H](CCCNC(=N)N)C(=O)N[C@@H](CCCCN)C(=O)N[C@@H](CCCCN)C(=O)O` [CSP1-E1A/F7Cha] (H-AMRLSK[Cha]FRDFILQRKK-OH) came in with an IC50 in series [3] of 36 nM. For the same molecule, the half-life at 0.33 mM in series [1] and in series [2] was 4 h each time.
For the molecule `CC[C@H](C)[C@H](NC(=O)[C@H](Cc1ccccc1)NC(=O)[C@H](CC(=O)O)NC(=O)[C@H](CCCNC(=N)N)NC(=O)[C@H](Cc1ccccc1)NC(=O)[C@H](CCC(C)C)NC(=O)[C@H](CCCCN)NC(=O)[C@H](CO)NC(=O)[C@H](CC(C)C)NC(=O)[C@H](CCCNC(=N)N)NC(=O)[C@H](CCSC)NC(=O)[C@H](C)N)C(=O)N[C@@H](CC(C)C)C(=O)N[C@@H](CCC(N)=O)C(=O)N[C@@H](CCCNC(=N)N)C(=O)N[C@@H](CCCCN)C(=O)N[C@@H](CCCCN)C(=O)O` [CSP1-E1A/F7HLeu] (H-AMRLSK[hLeu]FRDFILQRKK-OH), the IC50 in series [3] is 72 nM.
In the case of `CSCC[C@H](NC(=O)[C@H](C)N)C(=O)N[C@@H](CCCNC(=N)N)C(=O)N[C@@H](CC(C)C)C(=O)N[C@@H](CO)C(=O)N[C@@H](CCCCN)C(=O)N[C@@H](CC1CCCCC1)C(=O)N[C@@H](Cc1ccccc1)C(=O)N[C@@H](CCCNC(=N)N)C(=O)N[C@@H](CC(=O)O)C(=O)N[C@@H](Cc1ccccc1)C(=O)N[C@@H](CCC(C)C)C(=O)N[C@@H](CC(C)C)C(=O)N[C@@H](CCC(N)=O)C(=O)N[C@@H](CCCNC(=N)N)C(=O)N[C@@H](CCCCN)C(=O)N[C@@H](CCCCN)C(=O)O` [CSP1-E1A/F7Cha/I12HLeu] (H-AMRLSK[Cha]FRDF[hLeu]LQRKK-OH), the IC50 in series [3] was 57 nM.
`CSCC[C@H](NC(=O)[C@@H](N)CCC(=O)O)C(=O)N[C@@H](CCCNC(=N)N)C(=O)N[C@@H](CC(C)C)C(=O)N[C@@H](CO)C(=O)N[C@@H](CCCCN)C(=O)N[C@@H](CC1CCCCC1)C(=O)N[C@@H](Cc1ccccc1)C(=O)N[C@@H](CCCNC(=N)N)C(=O)N[C@@H](CC(=O)O)C(=O)N[C@@H](Cc1ccccc1)C(=O)N[C@@H](CC1CCCCC1)C(=O)N[C@@H](CC(C)C)C(=O)N[C@@H](CCC(N)=O)C(=O)N[C@@H](CCCNC(=N)N)C(=O)N[C@@H](CCCCN)C(=O)N[C@@H](CCCCN)C(=O)O` [CSP1-F7Cha/I12Cha] (H-EMRLSK[Cha]FRDF[Cha]LQRKK-OH): the half-life at 0.33 mM in series [1] was 6 h; in series [2], 3 h. Also, the EC50 (in general, the concentration at which the effect is half-maximal) in series [4] is under 1 nM.
